Tests used:
[1] = target: T1, 85/88 kDa calcium-independent phospholipase A2 (Homo sapiens) (UniProt O60733); experiment: Inhibition of human recombinant group 6A iPLA2 expressed in Sf9 insect cells after 30 mins by Dole assay
T1 sequence (whole entry): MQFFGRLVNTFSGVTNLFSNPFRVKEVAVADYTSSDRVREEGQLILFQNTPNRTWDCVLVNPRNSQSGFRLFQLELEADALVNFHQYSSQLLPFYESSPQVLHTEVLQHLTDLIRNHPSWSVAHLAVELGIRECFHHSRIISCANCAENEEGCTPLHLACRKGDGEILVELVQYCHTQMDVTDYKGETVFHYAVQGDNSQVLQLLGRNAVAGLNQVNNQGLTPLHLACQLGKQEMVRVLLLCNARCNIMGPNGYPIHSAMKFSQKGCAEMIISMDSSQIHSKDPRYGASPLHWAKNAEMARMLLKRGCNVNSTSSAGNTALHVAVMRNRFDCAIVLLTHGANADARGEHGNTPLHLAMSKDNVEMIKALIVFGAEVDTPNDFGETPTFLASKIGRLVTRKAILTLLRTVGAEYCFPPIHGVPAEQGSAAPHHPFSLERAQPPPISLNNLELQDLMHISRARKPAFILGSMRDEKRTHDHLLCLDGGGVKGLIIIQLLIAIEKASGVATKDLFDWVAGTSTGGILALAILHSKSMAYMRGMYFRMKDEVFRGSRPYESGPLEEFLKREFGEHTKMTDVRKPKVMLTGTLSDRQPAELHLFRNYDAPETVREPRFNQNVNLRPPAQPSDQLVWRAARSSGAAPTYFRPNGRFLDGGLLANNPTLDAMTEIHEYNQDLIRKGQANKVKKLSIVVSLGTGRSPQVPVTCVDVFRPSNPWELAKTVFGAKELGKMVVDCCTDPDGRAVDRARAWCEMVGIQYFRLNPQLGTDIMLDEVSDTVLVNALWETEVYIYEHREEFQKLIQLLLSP
Method in brief: (§1)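 Screen at 0.091 mole fraction (mean, SE, n = 3). XI(50), the inhibitor mole fraction giving 50% inhibition, fitted sigmoidally from typically 7 levels between 0.00091 and 0.091.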

[2] = target: T1, 85/88 kDa calcium-independent phospholipase A2 (Homo sapiens); experiment: Inhibition of human recombinant group 6A iPLA2 expressed in Sf9 insect cells at 0.091 mol fraction after 30 mins by Dole assay; method in brief: as §1
[3] = target: T2, Cytosolic phospholipase A2 (Homo sapiens) (UniProt P47712); experiment: Inhibition of human group […] cPLA2 at 0.091 mol fraction after 30 mins by Dole assay
T2 sequence (whole entry): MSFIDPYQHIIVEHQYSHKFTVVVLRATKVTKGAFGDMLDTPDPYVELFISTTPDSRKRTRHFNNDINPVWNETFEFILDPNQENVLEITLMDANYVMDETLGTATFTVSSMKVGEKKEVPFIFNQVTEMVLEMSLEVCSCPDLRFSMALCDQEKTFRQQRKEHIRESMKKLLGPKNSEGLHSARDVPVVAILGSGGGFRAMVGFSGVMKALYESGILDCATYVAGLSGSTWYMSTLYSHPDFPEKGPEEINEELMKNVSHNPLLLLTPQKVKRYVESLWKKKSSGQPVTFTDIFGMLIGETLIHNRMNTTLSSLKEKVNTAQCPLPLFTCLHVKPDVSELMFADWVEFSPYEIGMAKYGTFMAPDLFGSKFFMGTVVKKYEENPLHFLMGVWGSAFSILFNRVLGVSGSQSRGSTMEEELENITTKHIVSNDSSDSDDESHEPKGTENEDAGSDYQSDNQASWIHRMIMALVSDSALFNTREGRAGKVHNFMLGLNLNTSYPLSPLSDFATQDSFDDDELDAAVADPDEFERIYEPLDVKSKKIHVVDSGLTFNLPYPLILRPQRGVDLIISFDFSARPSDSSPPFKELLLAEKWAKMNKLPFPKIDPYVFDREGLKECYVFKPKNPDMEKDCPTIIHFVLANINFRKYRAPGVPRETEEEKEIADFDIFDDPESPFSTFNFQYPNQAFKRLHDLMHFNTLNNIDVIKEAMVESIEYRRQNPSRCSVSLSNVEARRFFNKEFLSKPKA
Method in brief: (§2)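 Screened at 0.091 mole fraction (mean, SE, n = 3). XI(50) from % inhibition vs inhibitor mole fraction, typically 7 levels 0.00091–0.091, fitted by symmetrical sigmoidal non-linear regression.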

[4] = target: T3, Phospholipase A2 group V (Homo sapiens) (UniProt P39877); experiment: Inhibition of human group 5 sPLA2 at 0.091 mol fraction after 30 mins
T3 sequence (whole entry): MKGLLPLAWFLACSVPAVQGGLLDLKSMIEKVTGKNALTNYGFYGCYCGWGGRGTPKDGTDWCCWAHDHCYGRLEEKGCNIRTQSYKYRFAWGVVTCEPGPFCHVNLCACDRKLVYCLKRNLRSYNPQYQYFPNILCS
Method in brief: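 Inhibitor screened at 0.091 mole fraction of the micelle interface. Average percent inhibition reported (standard error, n = 3); 25% or less inhibition taken as none.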

[5] = target: T2, Cytosolic phospholipase A2 (Homo sapiens); experiment: Inhibition of human group […] cPLA2 after 30 mins by Dole assay; method in brief: as §2
[6] = species on record: Homo sapiens; experiment: Selectivity ratio for inhibition of human recombinant group 6A iPLA2 over inhibition of human group 5 sPLA2
[7] = species on record: Homo sapiens; experiment: Selectivity ratio for inhibition of human recombinant group 6A iPLA2 over inhibition of human group […] cPLA2
Method in brief: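 Ratio derived from XI(50) values for the two enzymes, using the modified Dole assay with 14C-labelled PAPC in Triton X-100 mixed micelles. GVIA iPLA2: 400 μM Triton X-100, 98.3 μM PAPC, 1.7 μM 14C-PAPC, 100 mM HEPES pH 7.5, 2 mM ATP, 4 mM DTT. GIVA cPLA2: 400 μM Triton X-100, 97 μM PAPC, 1.8 μM 14C-PAPC, 3 μM PIP2, 100 mM HEPES pH 7.5, 90 μM CaCl2, 2 mM DTT, 0.1 mg/ml BSA. XI(50) comes from a sigmoidal fit of % inhibition versus log mole fraction (typically 7 points, 0.00091–0.091).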

Row | XI50 (mole fraction) [1] | inhibition [2] | inhibition [3] | inhibition [4] | XI50 (mole fraction) [5] | Structure (SMILES) | Ratio [6] | Ratio [7]
1 | 0.0006 | 99.8% | 77.1% | 58.4% | – | O=C(CCCCc1ccc2ccccc2c1)C(F)(F)C(F)(F)F | – | –
2 | 0.003 | 98.4% | – | – | – | O=C(CCCCCc1ccccc1)C(F)(F)C(F)(F)C(F)(F)F | – | –
3 | 0.0029 | 99.4% | 91.5% | 61.4% | 0.022 | CCCCCCCCc1ccc(OCCCC(=O)C(F)(F)F)cc1 | – | –
4 | 0.0005 | 100% | 68.4% | 39.1% | – | O=C(C(F)CCCc1ccccc1)C(F)(F)C(F)(F)F (stereo unspecified) | – | –
5 | 0.0024 | 99.4% | 88.8% | 63% | – | CCCCCCCCc1ccc(OCCCC(=O)C(F)(F)C(F)(F)F)cc1 | – | –
6 | 0.0066 | 96.4% | – | 76.9% | – | O=C(/C=C/c1ccccc1)C(F)(F)C(F)(F)F | – | –
7 | 0.0014 | – | – | – | – | O=C(CCCCc1ccccc1)C(F)(F)C(F)(F)F | – | –
8 | 0.0005 | 100% | 79.9% | 36.1% | – | O=C(C(F)CCCc1ccccc1)C(F)(F)C(F)(F)C(F)(F)F (stereo unspecified) | > 180 | 76
9 | 0.039 | 94.3% | 44.8% | 67.3% | – | OC(CCCCc1ccccc1)C(F)(F)C(F)(F)F (stereo unspecified) | – | –
10 | 0.0313 | 96% | 59% | – | – | O=C(/C=C/C=C/c1ccccc1)C(F)(F)C(F)(F)F | – | –
11 | 0.0136 | 95.8% | 43.7% | 76.9% | – | CCCCCCOc1ccc(CCCCC(=O)C(F)(F)C(F)(F)C(F)(F)F)cc1 | – | –
12 | 0.0036 | 99.1% | – | – | – | O=C(CCCOc1ccccc1)C(F)(F)C(F)(F)F | – | –
13 | 0.0022 | 99.4% | 32.6% | 61.8% | – | O=C(CCCCc1ccccc1)C(F)(F)C(F)(F)C(F)(F)F | – | –
14 | 0.0025 | 97.6% | 52.1% | – | – | O=C(C(F)CCCc1ccccc1)C(F)(F)F (stereo unspecified) | – | –
15 | 0.0258 | 97% | 82% | 65.8% | – | OC(CCCCc1ccccc1)C(F)(F)C(F)(F)C(F)(F)F (stereo unspecified) | – | –
16 | 0.0574 | 80.6% | 57% | 33.9% | – | CCCCCCCC/C=C\CCCCCCCC(=O)C(F)(F)C(F)(F)C(F)(F)F | – | –
17 | 0.0084 | 98.3% | 76.1% | 71.7% | – | CCCCCCOc1ccc(CCCCC(=O)C(F)(F)C(F)(F)F)cc1 | – | –
18 | 0.0192 | 95.5% | 41.4% | 67% | – | CCCCCCCC/C=C\CCCCCCCC(=O)C(F)(F)C(F)(F)F | – | –
19 | 0.0013 | 98.8% | 66% | – | – | O=C(C(F)CCCCc1ccccc1)C(F)(F)F (stereo unspecified) | – | –
20 | 0.001 | 99.7% | 55.8% | 46.3% | – | O=C(CCCCc1ccc2ccccc2c1)C(F)(F)C(F)(F)C(F)(F)F | – | –

Row | Structure (SMILES) | XI50 (mole fraction) [1] | inhibition [2] | inhibition [3] | inhibition [4] | XI50 (mole fraction) [5] | Ratio [6] | Ratio [7]
21 | O=C(CCCCc1ccc2ccccc2c1)C(F)(F)F | 0.0002 | 99.9% | 80.8% | 36.8% | – | > 455 | 195
22 | O=Cc1ccc(CCCCC(=O)C(F)(F)C(F)(F)F)o1 | 0.0262 | 84.4% | – | 41.9% | – | – | –

Source: ChEMBL document CHEMBL1157935, “Potent and selective fluoroketone inhibitors of group VIA calcium-independent phospholipase A2” (J Med Chem, 2010)
